The first series relates to Plasma. As to the kind of experiment: Drug level in Sprague-Dawley rat plasma at 1 mg/kg, iv assessed as 2-methoxyestradiol level after 5 mins. The series is classed as ADME, organism-based. The arrangement: dose 1 mg/kg, route intravenous. Particulars: in vivo. A digest of the protocol:
(§1)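 Jugular-cannulated Sprague–Dawley rats were fasted overnight and given a single tail-vein dose in 45% (w/v) hydroxypropyl-β-cyclodextrin in water (0.5 mg/mL, 2 mL/kg). K-EDTA blood was drawn via the cannula and the plasma was frozen below −20 °C. Plasma was acidified with formic acid and analysed by negative-ion ESI LC-MS/MS (MRM). Standard curves were spiked into rat plasma.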
Consider `COc1cc2c(cc1O)CC[C@@H]1[C@@H]2CC[C@]2(C)[C@@H](O)CC[C@@H]12` [2-METHOXYESTRADIOL], for which the Cp was 764 ng/mL.

Another series deals with Lewis lung carcinoma cell line. Briefly: Antitumor activity against LLC cells inoculated in C57BL/6J mouse assessed as lung weight at 200 mg/kg, ip qd for 12 days. The series is classed as functional. The note with it: route intraperitoneal. In outline: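 LLC cells in exponential growth were harvested by brief trypsinization (0.25% trypsin, 0.02% EDTA, 1 min, 37 °C), washed and resuspended at 5 × 10⁵ cells/mL in Ca²⁺/Mg²⁺-free PBS. Mice were housed under SPF conditions, with 10 per group. From day 3 after tumor cell injection, compound was given ip daily for 12 days. On day 15, mean lung weight was corrected for non-tumor-bearing lung weight. T/C = (A − C)/(B − C) versus vehicle (0.1 mL).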
With `COc1cc2c(cc1O)CC[C@@H]1[C@@H]2CC[C@]2(C)[C@@H](O)CC[C@@H]12` [2-METHOXYESTRADIOL], the Activity came out at 0.44 g.

Tested on in a further series: not listed separately
As to the kind of experiment: Drug level in Sprague-Dawley rat plasma at 1 mg/kg, iv after 5 mins. It is filed as ADME, organism-based.
Settings: not given
The arrangement: dose 1 mg/kg, route intravenous. In outline: as §1
Regarding `COc1cc2c(cc1O)CC[C@@H]1[C@@H]2CC[C@]2(C)[C@@H](O)CC[C@@H]12` [2-METHOXYESTRADIOL], the concentration at 5 min is 764 ng/mL.

The next series has as its system Plasma. Briefly: Drug level in Sprague-Dawley rat plasma at 1 mg/kg, iv assessed as 2-methoxyestrone level after 5 mins. The series is classed as ADME, organism-based. The arrangement: dose 1 mg/kg, route intravenous. Particulars: in vivo. In outline: as §1
For the compound `COc1cc2c(cc1O)CC[C@@H]1[C@@H]2CC[C@]2(C)[C@@H](O)CC[C@@H]12` [2-METHOXYESTRADIOL], the Cp was found to be 6.3 ng/mL.

Tested on in another series: not listed separately
Briefly: Drug level in Sprague-Dawley rat plasma at 1 mg/kg, iv after 15 mins. It is filed as ADME, organism-based. The arrangement: dose 1 mg/kg, route intravenous.
Settings: not given
In outline:
as §1
In turn, `COc1cc2c(cc1O)CC[C@@H]1[C@@H]2CC[C@]2(C)[C@@H](O)CC[C@@H]12` [2-METHOXYESTRADIOL] yielded a concentration at 0.25 h of 168 ng/mL.

The test system of the next series is SF-539. As to the kind of experiment: Cytotoxicity against human SF539 cells. The series is classed as functional.
Settings: not given
Compound `COc1cc2c(cc1O)CC[C@@H]1[C@@H]2CC[C@]2(C)[C@@H](O)CC[C@@H]12` [2-METHOXYESTRADIOL] displayed a GI50 of 320 nM. This counts as sub-micromolar.

In another series the test system is Plasma. As to the kind of experiment: Drug level in Sprague-Dawley rat plasma at 1 mg/kg, iv assessed as 2-methoxyestrone level after 120 mins. It is filed as ADME, organism-based. The arrangement: dose 1 mg/kg, route intravenous. The note with it: in vivo, 2 h. In outline: as §1
In the case of `COc1cc2c(cc1O)CC[C@@H]1[C@@H]2CC[C@]2(C)[C@@H](O)CC[C@@H]12` [2-METHOXYESTRADIOL], the Cp amounted to 5 ng/mL.

A further series has as its system Plasma. As to the kind of experiment: Drug level in Sprague-Dawley rat plasma at 1 mg/kg, iv assessed as 2-methoxyestradiol level after 30 mins. The arrangement: dose 1 mg/kg, route intravenous. It is filed as ADME, organism-based. The note with it: in vivo, 0.5 h. In outline:
as §1
With `COc1cc2c(cc1O)CC[C@@H]1[C@@H]2CC[C@]2(C)[C@@H](O)CC[C@@H]12` [2-METHOXYESTRADIOL], the Cp is 44.7 ng/mL.

The next series relates to DU-145. As to the kind of experiment: Cytotoxicity against human DU145 cells. The series is classed as functional.
Settings: not given
`COc1cc2c(cc1O)CC[C@@H]1[C@@H]2CC[C@]2(C)[C@@H](O)CC[C@@H]12` [2-METHOXYESTRADIOL] returned a GI50 of 1800 nM. This lies in the single-digit micromolar range.

For another series, the system named is OVCAR-3. As to the kind of experiment: Cytotoxicity against human OVCAR-3 cells. It is filed as functional.
Settings: not given
Compound `COc1cc2c(cc1O)CC[C@@H]1[C@@H]2CC[C@]2(C)[C@@H](O)CC[C@@H]12` [2-METHOXYESTRADIOL] showed a GI50 of 210 nM.

Another series concerns Plasma. Briefly: Drug level in Sprague-Dawley rat plasma at 1 mg/kg, iv assessed as 2-methoxyestradiol level after 120 mins. The series is classed as ADME, organism-based. The arrangement: dose 1 mg/kg, route intravenous. The note with it: in vivo, 2 h. In outline: as §1
`COc1cc2c(cc1O)CC[C@@H]1[C@@H]2CC[C@]2(C)[C@@H](O)CC[C@@H]12` [2-METHOXYESTRADIOL]: the Cp amounted to 5 ng/mL.

The next series relates to HCT-116. As to the kind of experiment: Cytotoxicity against human HCT116 cells.
Settings: not given
The series is classed as functional.
Take `COc1cc2c(cc1O)CC[C@@H]1[C@@H]2CC[C@]2(C)[C@@H](O)CC[C@@H]12` [2-METHOXYESTRADIOL]: the concentration for 50% growth inhibition (GI50) amounted to 470 nM.

A further series has as its system SN12C. As to the kind of experiment: Cytotoxicity against human SN12C cells.
Settings: not given
The series is classed as functional.
The compound `COc1cc2c(cc1O)CC[C@@H]1[C@@H]2CC[C@]2(C)[C@@H](O)CC[C@@H]12` [2-METHOXYESTRADIOL] showed a GI50 of 950 nM.

Another series has as its system HOP-62. As to the kind of experiment: Cytotoxicity against human HOP62 cells. The series is classed as functional.
Settings: not given
`COc1cc2c(cc1O)CC[C@@H]1[C@@H]2CC[C@]2(C)[C@@H](O)CC[C@@H]12` [2-METHOXYESTRADIOL]: the GI50 worked out at 700 nM.

A further series deals with Plasma. Briefly: Drug level in Sprague-Dawley rat plasma at 1 mg/kg, iv assessed as 2-methoxyestrone level after 15 mins. The series is classed as ADME, organism-based. The arrangement: dose 1 mg/kg, route intravenous. The note with it: in vivo, 0.25 h. In outline: as §1
As to `COc1cc2c(cc1O)CC[C@@H]1[C@@H]2CC[C@]2(C)[C@@H](O)CC[C@@H]12` [2-METHOXYESTRADIOL], the Cp was found to be 5 ng/mL.

Tested on in the next series: not listed separately
As to the kind of experiment: Drug level in Sprague-Dawley rat plasma at 1 mg/kg, iv after 30 mins. It is filed as ADME, organism-based. The arrangement: dose 1 mg/kg, route intravenous.
Settings: not given
In outline:
as §1
Take `COc1cc2c(cc1O)CC[C@@H]1[C@@H]2CC[C@]2(C)[C@@H](O)CC[C@@H]12` [2-METHOXYESTRADIOL]: the concentration at 0.5 h was 44.7 ng/mL.

In a further series the test system is UACC-62. Briefly: Cytotoxicity against human UACC62 cells. The series is classed as functional.
Settings: not given
In turn, `COc1cc2c(cc1O)CC[C@@H]1[C@@H]2CC[C@]2(C)[C@@H](O)CC[C@@H]12` [2-METHOXYESTRADIOL] gave a concentration for 50% growth inhibition (GI50) of 360 nM.

The next series has as its system Plasma. As to the kind of experiment: Drug level in Sprague-Dawley rat plasma at 1 mg/kg, iv assessed as 2-methoxyestrone level after 60 mins. The arrangement: dose 1 mg/kg, route intravenous. The series is classed as ADME, organism-based. The note with it: in vivo, 1 h. A digest of the protocol: as §1
For `COc1cc2c(cc1O)CC[C@@H]1[C@@H]2CC[C@]2(C)[C@@H](O)CC[C@@H]12` [2-METHOXYESTRADIOL], the Cp worked out at 5 ng/mL.

A further series deals with Plasma. As to the kind of experiment: Drug level in Sprague-Dawley rat plasma at 1 mg/kg, iv assessed as 2-methoxyestrone level after 30 mins. The note with it: in vivo, 0.5 h. The series is classed as ADME, organism-based. The arrangement: dose 1 mg/kg, route intravenous. A digest of the protocol:
as §1
Turning to `COc1cc2c(cc1O)CC[C@@H]1[C@@H]2CC[C@]2(C)[C@@H](O)CC[C@@H]12` [2-METHOXYESTRADIOL], the Cp is 5.4 ng/mL.

Tested on in another series: not listed separately
Briefly: Drug level in Sprague-Dawley rat plasma at 1 mg/kg, iv after 120 mins. The series is classed as ADME, organism-based. The arrangement: dose 1 mg/kg, route intravenous.
Settings: not given
In outline: as §1
As to `COc1cc2c(cc1O)CC[C@@H]1[C@@H]2CC[C@]2(C)[C@@H](O)CC[C@@H]12` [2-METHOXYESTRADIOL], the concentration at 2 h is 5 ng/mL.

Another series relates to MDA-MB-435. Briefly: Cytotoxicity against human MDA-MB-435 cells. It is filed as functional.
Settings: not given
Take `COc1cc2c(cc1O)CC[C@@H]1[C@@H]2CC[C@]2(C)[C@@H](O)CC[C@@H]12` [2-METHOXYESTRADIOL]: the GI50 came to 80 nM.

Tested on in a further series: not listed separately
Briefly: Drug level in Sprague-Dawley rat plasma at 1 mg/kg, iv after 60 mins. The series is classed as ADME, organism-based. The arrangement: dose 1 mg/kg, route intravenous.
Settings: not given
A digest of the protocol:
as §1
The compound `COc1cc2c(cc1O)CC[C@@H]1[C@@H]2CC[C@]2(C)[C@@H](O)CC[C@@H]12` [2-METHOXYESTRADIOL] came in with a concentration at 1 h of 11.3 ng/mL.

The test system of a further series is Plasma. As to the kind of experiment: Drug level in Sprague-Dawley rat plasma at 1 mg/kg, iv assessed as 2-methoxyestradiol level after 60 mins. It is filed as ADME, organism-based. The arrangement: dose 1 mg/kg, route intravenous. Particulars: in vivo, 1 h. In outline:
as §1
As for `COc1cc2c(cc1O)CC[C@@H]1[C@@H]2CC[C@]2(C)[C@@H](O)CC[C@@H]12` [2-METHOXYESTRADIOL], the Cp is 11.3 ng/mL.

A further series relates to Plasma. As to the kind of experiment: Drug level in Sprague-Dawley rat plasma at 1 mg/kg, iv assessed as 2-methoxyestradiol level after 15 mins. It is filed as ADME, organism-based. The arrangement: dose 1 mg/kg, route intravenous. The note with it: in vivo, 0.25 h. In outline: as §1
As to `COc1cc2c(cc1O)CC[C@@H]1[C@@H]2CC[C@]2(C)[C@@H](O)CC[C@@H]12` [2-METHOXYESTRADIOL], the Cp came out at 168 ng/mL.

(Values after ChEMBL document CHEMBL1138358, “Synthesis and in vivo antitumor evaluation of 2-methoxyestradiol 3-phosphate, 17-phosphate, and 3,17-diphosphate” (J Med Chem, 2007).)
